{"source": "ChEMBL document CHEMBL1250552", "about": "“Quantitative structure-activity relationship studies of threo-methylphenidate analogs” (Bioorg Med Chem, 2010)", "target": "Sodium-dependent dopamine transporter (Rattus norvegicus, UniProt P23977)", "sequence (P23977 whole entry)": "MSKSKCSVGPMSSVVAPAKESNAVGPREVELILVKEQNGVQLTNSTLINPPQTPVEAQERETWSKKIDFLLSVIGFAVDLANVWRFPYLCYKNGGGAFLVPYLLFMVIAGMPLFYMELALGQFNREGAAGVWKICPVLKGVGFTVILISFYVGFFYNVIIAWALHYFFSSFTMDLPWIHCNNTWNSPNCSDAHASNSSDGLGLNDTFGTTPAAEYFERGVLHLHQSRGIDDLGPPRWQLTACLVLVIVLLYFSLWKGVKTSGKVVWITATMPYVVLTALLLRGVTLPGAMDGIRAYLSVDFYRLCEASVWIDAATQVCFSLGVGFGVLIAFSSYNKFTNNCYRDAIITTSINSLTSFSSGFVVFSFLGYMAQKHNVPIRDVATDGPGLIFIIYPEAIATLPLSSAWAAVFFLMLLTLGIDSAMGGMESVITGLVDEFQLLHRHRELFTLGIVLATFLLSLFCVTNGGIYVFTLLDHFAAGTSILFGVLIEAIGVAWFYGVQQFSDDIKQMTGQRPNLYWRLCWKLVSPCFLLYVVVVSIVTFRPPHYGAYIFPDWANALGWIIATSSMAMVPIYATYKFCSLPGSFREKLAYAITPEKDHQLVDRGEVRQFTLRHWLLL", "assay": "Displacement of [3H]WIN 35428 from Sprague-Dawley rat striatal tissue after 2 hrs by liquid scintillation counting", "format": "tissue-based, Striatum", "conditions": "for pIC50: read-out: IC50; for IC50: read-out: pIC50 (converted)", "in_short": "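Male Sprague–Dawley rats anesthetized with CO₂ gas. Crude synaptosomal P₂ fraction made from striatum and homogenized in 25 mM sodium phosphate, pH 7.7, at 0 °C. Rapid filtration through glass microfiber filters, then scintillation counting.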", "note": "pIC50: −log10 of the molar value."}
{"compound": "COC[C@H](c1ccccc1)[C@H]1CCCCN1", "note": "(racemic)", "values": [{"measurement": "pIC50", "value": 7.01}]}
{"compound": "COC(=O)[C@H](c1ccccc1)[C@H]1CCCCN1Cc1ccco1", "note": "(racemic)", "values": [{"measurement": "pIC50", "value": 6.27}]}
{"compound": "COC(=O)[C@H](c1ccccc1)[C@H]1CCCCN1Cc1ccsc1", "note": "(racemic)", "values": [{"measurement": "pIC50", "value": 6.84}]}
{"compound": "COC(=O)[C@H](c1cccc(Cl)c1)[C@H]1CCCCN1", "values": [{"measurement": "pIC50", "value": 8.29}]}
{"compound": "COC(=O)[C@H](c1cccc(N)c1)[C@H]1CCCCN1", "values": [{"measurement": "pIC50", "value": 6.58}]}
{"compound": "OC[C@H](c1ccccc1)[C@H]1CCCCN1Cc1cccc(Cl)c1", "note": "(racemic)", "values": [{"measurement": "pIC50", "value": 7.59}]}
{"compound": "COC(=O)[C@H](c1ccc(OC)c(OC)c1)[C@H]1CCCCN1", "values": [{"measurement": "pIC50", "value": 6.09}]}
{"compound": "C#CCN1CCCC[C@@H]1[C@H](C(=O)OC)c1ccccc1", "note": "(racemic)", "values": [{"measurement": "pIC50", "value": 6.09}]}
{"compound": "COC(=O)[C@H](c1ccccc1F)[C@H]1CCCCN1", "values": [{"measurement": "pIC50", "value": 5.85}]}
{"compound": "COC(=O)[C@H](c1ccccc1)[C@H]1CCCCN1Cc1ccncc1", "note": "(racemic)", "values": [{"measurement": "pIC50", "value": 6.89}]}
{"compound": "COC(=O)[C@H](c1ccc(O)cc1)[C@H]1CCCCN1C", "values": [{"measurement": "IC50", "value": 1200, "unit": "nM"}]}
{"compound": "COC(=O)[C@H](c1ccc(C)cc1)[C@H]1CCCCN1C", "values": [{"measurement": "IC50", "value": 141, "unit": "nM"}]}
{"compound": "CN(C)C(=O)[C@H](c1ccccc1)[C@H]1CCCCN1Cc1ccccc1", "note": "(racemic)", "values": [{"measurement": "pIC50", "value": 5.76}]}
{"compound": "O=C(OCc1ccccc1)[C@H](c1ccccc1)[C@H]1CCCCN1", "note": "(racemic)", "values": [{"measurement": "pIC50", "value": 5.99}]}
{"compound": "COC(=O)[C@H](c1ccccc1)[C@H]1CCCCN1Cc1cccnc1", "note": "(racemic)", "values": [{"measurement": "pIC50", "value": 6.76}]}
{"compound": "COC(=O)[C@H](c1ccc(Br)cc1)[C@H]1CCCCN1", "values": [{"measurement": "pIC50", "value": 8.16}]}
{"compound": "COC(=O)[C@H](c1ccc(C)cc1)[C@H]1CCCCN1", "values": [{"measurement": "pIC50", "value": 7.48}]}
{"compound": "COC(=O)[C@H](c1ccc(C(F)(F)F)cc1)[C@H]1CCCCN1", "values": [{"measurement": "pIC50", "value": 6.21}]}
{"compound": "COC(=O)[C@H](c1ccc2ccccc2c1)[C@H]1CCCCN1", "values": [{"measurement": "pIC50", "value": 7.96}]}
{"compound": "COC(=O)[C@H](c1ccc([N+](=O)[O-])cc1)[C@H]1CCCCN1", "values": [{"measurement": "pIC50", "value": 6.31}]}
{"compound": "COC(=O)[C@H](c1cccc(Cl)c1)[C@H]1CCCCN1Cc1ccccc1", "note": "(racemic)", "values": [{"measurement": "pIC50", "value": 7.39}]}
{"compound": "NC(=O)[C@H](c1ccccc1)[C@H]1CCCCN1", "note": "(racemic)", "values": [{"measurement": "pIC50", "value": 5.76}]}
{"compound": "CCc1ccc([C@@H](C(=O)OC)[C@H]2CCCCN2)cc1", "note": "(racemic)", "values": [{"measurement": "pIC50", "value": 6.13}]}
{"compound": "COC(=O)[C@H](c1ccccc1)[C@H]1CCCCN1Cc1ccccc1Cl", "note": "(racemic)", "values": [{"measurement": "pIC50", "value": 6.61}]}
{"compound": "NC(=O)[C@H](c1ccccc1)[C@H]1CCCCN1Cc1ccccc1", "note": "(racemic)", "values": [{"measurement": "pIC50", "value": 6.42}]}
{"compound": "COC(=O)[C@H](c1ccccc1)[C@H]1CCCCN1Cc1cccs1", "note": "(racemic)", "values": [{"measurement": "pIC50", "value": 6.65}]}
{"compound": "COC(=O)[C@H](c1ccccc1)[C@H]1CCCCN1CCCc1ccccc1", "note": "(racemic)", "values": [{"measurement": "pIC50", "value": 6.57}]}
{"compound": "OC[C@H](c1cccc(F)c1)[C@H]1CCCCN1", "note": "(racemic)", "values": [{"measurement": "pIC50", "value": 6.55}]}
{"compound": "CC(=O)OC[C@H](c1ccccc1)[C@H]1CCCCN1", "note": "(racemic)", "values": [{"measurement": "pIC50", "value": 6.16}]}
{"compound": "COC(=O)[C@H](c1ccc(Cl)c(Cl)c1)[C@H]1CCCCN1Cc1ccccc1", "note": "(racemic)", "values": [{"measurement": "pIC50", "value": 7.12}]}
{"compound": "COC(=O)[C@H](c1ccccc1)[C@H]1CCCCN1CCCCCc1ccccc1", "note": "(racemic)", "values": [{"measurement": "pIC50", "value": 5.80}]}
{"compound": "COC(=O)[C@H](c1ccc(Cl)cc1)[C@H]1CCCCN1", "values": [{"measurement": "pIC50", "value": 7.69}]}
{"compound": "COC(=O)[C@H](c1ccccc1)[C@H]1CCCCN1Cc1ccc(OC)cc1", "note": "(racemic)", "values": [{"measurement": "pIC50", "value": 7.10}]}
{"compound": "COC[C@H](c1ccc(Cl)c(Cl)c1)[C@H]1CCCCN1", "note": "(racemic)", "values": [{"measurement": "pIC50", "value": 8.77}]}
{"compound": "CCN1CCCC[C@@H]1[C@H](CO)c1ccccc1", "note": "(racemic)", "values": [{"measurement": "pIC50", "value": 5.63}]}
{"compound": "COC(=O)[C@H](c1ccccc1Cl)[C@H]1CCCCN1", "values": [{"measurement": "pIC50", "value": 5.71}]}
{"compound": "COC(=O)[C@H](c1ccccc1)[C@H]1CCCCN1Cc1ccc(Cl)cc1", "note": "(racemic)", "values": [{"measurement": "pIC50", "value": 7.51}]}
{"compound": "COC(=O)[C@H](c1cc(Cl)cc(Cl)c1)[C@H]1CCCCN1", "note": "(racemic)", "values": [{"measurement": "pIC50", "value": 7.18}]}
{"compound": "COC(=O)[C@H](c1cccc(Cl)c1)[C@@]1(C)CCCCN1C", "values": [{"measurement": "pIC50", "value": 6.80}]}
{"compound": "COC(=O)[C@H](c1cccc(O)c1)[C@H]1CCCCN1", "values": [{"measurement": "pIC50", "value": 6.49}]}
{"compound": "COC(=O)[C@H](c1ccc(I)cc1)[C@H]1CCCCN1", "values": [{"measurement": "pIC50", "value": 7.85}]}
{"compound": "COC(=O)[C@H](c1ccccc1)[C@H]1CCCCN1CCc1ccccc1", "note": "(racemic)", "values": [{"measurement": "pIC50", "value": 6.17}]}
{"compound": "COC(=O)[C@H](c1ccccc1)[C@H]1CCCCN1Cc1ccc(N=C=S)cc1", "note": "(racemic)", "values": [{"measurement": "pIC50", "value": 6.37}]}
{"compound": "COC(=O)[C@H](c1cc(C)cc(C)c1)[C@H]1CCCCN1", "note": "(racemic)", "values": [{"measurement": "pIC50", "value": 5.33}]}
{"compound": "COC(=O)[C@H](c1ccccc1)[C@H]1CCCCN1Cc1ccccn1", "note": "(racemic)", "values": [{"measurement": "pIC50", "value": 6.43}]}
{"compound": "COC(=O)[C@H](c1ccc(Cl)c(Cl)c1)[C@H]1CCCCN1", "values": [{"measurement": "pIC50", "value": 8.28}]}
{"compound": "COC(=O)[C@H](c1ccccc1Br)[C@@]1(C)CCCCN1", "values": [{"measurement": "pIC50", "value": 5.73}]}
{"compound": "OC[C@H](c1ccccc1)[C@H]1CCCCN1Cc1ccccc1", "values": [{"measurement": "pIC50", "value": 7.63}]}
{"compound": "COC[C@H](c1ccccc1)[C@H]1CCCCN1Cc1ccccc1", "values": [{"measurement": "pIC50", "value": 7.75}]}
{"compound": "COC(=O)[C@H](c1ccc(OCO)c(CO)c1)[C@H]1CCCCN1C", "values": [{"measurement": "pIC50", "value": 6.21}]}
{"compound": "C=CCN1CCCC[C@@H]1[C@H](C(=O)OC)c1ccccc1", "note": "(racemic)", "values": [{"measurement": "pIC50", "value": 6.22}]}
{"compound": "COC(=O)[C@H](c1ccccc1)[C@H]1CCCCN1Cc1ccoc1", "note": "(racemic)", "values": [{"measurement": "pIC50", "value": 6.34}]}
{"compound": "COC(=O)[C@H](c1ccc(N)cc1)[C@H]1CCCCN1", "values": [{"measurement": "pIC50", "value": 7.46}]}
{"compound": "COC[C@H](c1ccc(Cl)c(Cl)c1)[C@H]1CCCCN1Cc1ccccc1", "note": "(racemic)", "values": [{"measurement": "pIC50", "value": 8.38}]}
{"compound": "OC[C@H](c1ccccc1)[C@H]1CCCCN1CCCc1ccccc1", "note": "(racemic)", "values": [{"measurement": "pIC50", "value": 6.71}]}
{"compound": "COC(=O)[C@H](c1cccc(F)c1)[C@H]1CCCCN1", "values": [{"measurement": "pIC50", "value": 7.39}]}
{"compound": "OC[C@H](c1ccc(Cl)c(Cl)c1)[C@H]1CCCCN1Cc1ccccc1", "note": "(racemic)", "values": [{"measurement": "pIC50", "value": 8.56}, {"measurement": "IC50", "value": 2.69, "unit": "nM"}]}
{"compound": "COC(=O)[C@H](c1ccccc1)[C@H]1CCCCN1Cc1ccc(Cl)s1", "note": "(racemic)", "values": [{"measurement": "pIC50", "value": 6.41}]}
{"compound": "COC(=O)[C@H](c1ccccc1)[C@H]1CCCCN1Cc1cccc(Cl)c1", "note": "(racemic)", "values": [{"measurement": "pIC50", "value": 6.97}]}
{"compound": "COC(=O)[C@H](c1ccc(F)cc1)[C@H]1CCCCN1", "values": [{"measurement": "pIC50", "value": 7.46}]}
{"compound": "OC[C@H](c1ccccc1)[C@H]1CCCCN1CCc1ccccc1", "note": "(racemic)", "values": [{"measurement": "pIC50", "value": 5.84}]}
{"compound": "COC(=O)[C@H](c1ccccc1)[C@H]1CCCCN1CCCCc1ccccc1", "note": "(racemic)", "values": [{"measurement": "pIC50", "value": 6.69}]}
{"compound": "OC[C@H](c1ccccc1)[C@H]1CCCCN1", "note": "(racemic)", "values": [{"measurement": "pIC50", "value": 6.35}]}
{"compound": "COC(=O)[C@H](c1ccccc1)[C@H]1CCCCN1Cc1ccc([N+](=O)[O-])cc1", "note": "(racemic)", "values": [{"measurement": "pIC50", "value": 6.95}]}
{"compound": "COC(=O)[C@H](c1ccccc1)[C@H]1CCCCN1CCCCCCc1ccccc1", "note": "(racemic)", "values": [{"measurement": "pIC50", "value": 6.18}]}
{"compound": "COC(=O)[C@H](c1ccccc1)[C@H]1CCCCN1Cc1ccccc1", "values": [{"measurement": "pIC50", "value": 7.28}]}
{"compound": "OC[C@H](c1ccccc1)[C@H]1CCCCN1CCCCc1ccccc1", "note": "(racemic)", "values": [{"measurement": "pIC50", "value": 6.21}]}
{"compound": "NC(=O)[C@H](c1ccc(Cl)c(Cl)c1)[C@H]1CCCCN1", "note": "(racemic)", "values": [{"measurement": "pIC50", "value": 7.79}]}
{"compound": "COC(=O)[C@H](c1cccc(Br)c1)[C@H]1CCCCN1", "values": [{"measurement": "pIC50", "value": 8.38}]}
{"compound": "OC[C@H](c1ccc(Cl)c(Cl)c1)[C@H]1CCCCN1", "note": "(racemic)", "values": [{"measurement": "pIC50", "value": 8.38}]}
